XBP1 UPR activ = adaptive UPR (XBP1) activation. CHO-XBP1 luciferase reporter, IRE1-XBP1 UPR activation, luminescence; percent of tunicamycin response, DMSO as zero. activation, % at 20 µM. 330,000 compounds, 0.33% hits. AID 463104;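 active means versus positive control, 20 µM dose yields 30% or more activation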;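 further: 100% = tunicamycin at 10 µg/mL and 0% = DMSO only wells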
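Assay system: IRE1-XBP1 luciferase reporter CHO line. Input: 1000 cells/well. Buffer or medium: F12 with 10% serum. Doses: 20 µM, 1% DMSO. Times: overnight seeding at 37 °C, 6 h compound treatment at 37 °C. Technique: Steady-Glo luciferase glow luminescence, 10 min after reagent addition.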
tim23-1 inh = tim23-1 yeast growth inhibition | 330,000 compounds, 1.3% hits | S. cerevisiae tim23-1 growth, BacTiter-Glo luminescence, 24 h | inhibition, % at 20 µM;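 active means growth inhibition of the mutant yeast at or above 50%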;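 further: temperature-sensitive mutant grown at 25 °C; plate controls were DMSO-treated mutant yeast for no effect and medium wells lacking yeast for full effect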
UPR CHOP act = apoptotic UPR (CHOP) activation; CHO-CHOP luciferase reporter, luminescence; percent of tunicamycin response over DMSO baseline; activation, % at 10 µM; 330,000 compounds, 0.34% hits; AID 449763;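 active means at 10 µM dose, activation of 40% or more, normalized to positive control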;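 further: 100% = tunicamycin at 10 µg/mL and 0% = DMSO alone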
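System: CHO-CHOP luciferase reporter cell line | Buffer or medium: F12 medium containing 10% fetal bovine serum | Doses: One dose, 10 µM in 0.5% DMSO | Times: 6 h compound exposure at 37 °C after overnight seeding | Signal: Luciferase luminescence | Read-out: % activation vs tunicamycin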
TIM10 inh = growth inhibitors of TIM10 yeast strain; S. cerevisiae TIM10 strain growth, BacTiter-Glo luminescence, 24 h; inhibition, % at 10 µM; 330,000 compounds, 1.4% hits; AID 463195;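 active means inhibition of 40% or more at the single tested concentration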;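 further: wild-type TIM10 isogenic control strain grown at permissive 25 °C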
tim10-1 inh = tim10-1 yeast growth inhibition; inhibition, % at 20 µM; 330,000 compounds, 2.2% hits; S. cerevisiae tim10-1 ts strain growth, BacTiter-Glo, 24 h;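 active means inhibition of at least 40%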;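 further: mutant grown at 25 °C; 0% = DMSO wells with yeast and 100% = wells holding no yeast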
tim10-1 conf = tim10-1 yeast growth inhibition, confirmed; shares compounds with tim10-1 inh; S. cerevisiae tim10-1 ts strain growth, BacTiter-Glo, 24 h; AID 463213; inhibition, % at 20 µM; 7,400 compounds, 56% hits;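 active means inhibition of yeast growth at or above a set limit in either of two repeat tests at 20 µM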;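 further: tim10-1 mutant grown at permissive 25 °C to find synthetic lethal compounds; 0% = DMSO yeast wells and 100% = medium wells without yeast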
TIM10 conf = TIM10 yeast growth inhibition, confirmed | shares compounds with TIM10 inh | S. cerevisiae tim10 strain growth, BacTiter-Glo luminescence, 24 h | inhibition, % at 10 µM | 4,600 compounds, 63% hits;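 active means inhibition of yeast growth at or above a set limit in either of two replicates at 10 µM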;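 further: this counterscreen used the strain with wild-type TIM10; 0% = yeast with DMSO and 100% = medium wells lacking yeast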
tim23-1 conf = tim23-1 yeast growth inhibition, confirmed; shares compounds with tim23-1 inh; S. cerevisiae tim23-1 growth, BacTiter-Glo luminescence, 24 h; inhibition, % at 20 µM; 4,400 compounds, 83% hits;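 active means inhibition above about 39% in either of two replicate wells at 20 µM, limit read from the data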;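 further: temperature-sensitive tim23-1 mutant grown at 25 °C; 0% = DMSO wells with yeast and 100% = medium wells without yeast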
* marks the source's active call; other numbers are inactive results; . = no result shown. Only some compounds are listed: those with a hit (about 3.9% of all), similar ones and a draw of the others.

SMILES | XBP1 UPR activ | tim23-1 inh | UPR CHOP act | TIM10 inh | tim10-1 inh | tim10-1 conf | tim23-1 conf | others
Cc1ccc(-n2c(SCC(N)=O)nc3c(c2=O)C2(CCCC2)Cc2ccccc2-3)cc1 | 0 | 52* | 2 | 32 | 49* | 36* | 44*
COc1ccc2c(c1)CC/C2=N\OC(=O)c1ccccc1C | -3 | 70* | 6 | 73* | 43* | 31 | 75* | TIM10 conf=87*
c1ccc(-c2ccc(-c3nc(-c4ccccn4)no3)cc2)cc1 | -9 | 54* | -9 | 29 | 46* | 49* | 74*
COc1cccc(/C=C/C(=O)c2cccc([N+](=O)[O-])c2)c1OC | 1 | 61* | 1 | 36 | 43* | 44* | 56*
CC(C)(C)c1ccc(CN2N=Nc3ccccc3S2(=O)=O)cc1 | -5 | 63* | -5 | 60* | 72* | 64* | 28 | TIM10 conf=-1
COc1ccc(-c2cc(C(F)F)nc(-n3nc(C)cc3C)n2)cc1 | 1 | 58* | -2 | 52* | 42* | 36* | 45* | TIM10 conf=-10
Cc1cccc(Nc2cc(C)nc3ccccc23)c1 | -6 | -5 | 0 | -6 | -15 | . | .
CC1Sc2ccc(S(=O)(=O)N3CCC(C(=O)NCc4ccccc4)CC3)cc2NC1=O (stereo not drawn) | -11 | 8 | -2 | 0 | 3 | . | .
COc1ccccc1NC(=O)CSc1nnnn1C1CCCCC1 | 3 | 12 | -2 | 22 | 3 | . | .
O=C(NC1CCCCC1)c1cc(S(=O)(=O)N2CCOCC2)ccc1Cl | 3 | 7 | 0 | -8 | 9 | . | .
CN(C)/C(=N\S(=O)(=O)c1ccc(F)cc1)c1ccccc1 | -3 | -7 | -2 | -15 | 12 | . | .
Cc1ccccc1NC(=S)N(Cc1cccs1)C1CCCC1 | -1 | 35 | 2 | 15 | 35 | . | .
CN(Cc1ccccc1)C(=O)c1ccccc1N(C)S(=O)(=O)c1ccccc1 | -3 | 25 | -1 | 3 | 17 | . | .
O=C(OC1CCCCC1)c1ccc(NC(=O)c2ccco2)cc1 | 2 | 54* | 8 | 23 | 44* | 30 | 70*
Cc1ccc(C)c(N2N=C(C(=O)OCc3nnc(-c4ccccc4)o3)CCC2=O)c1 | -2 | 2 | 0 | 1 | -13 | . | .
Cc1nn(C(C)C(=O)NC2CC2)c(=O)c2nn(-c3ccccc3)c(C)c12 (stereo not drawn) | -1 | -8 | -1 | 4 | -9 | . | .
C[C@H](NC(=O)c1nc[nH]c1C(=O)NCC(=O)OCc1ccccc1)c1ccccc1 | -2 | 22 | 1 | 12 | 19 | . | .
O=C(ONC1=NCCCCC1)c1c(F)cccc1F | -1 | 53* | 1 | 44* | 51* | 45* | 59* | TIM10 conf=33*
O=C(/C=C/c1ccc2c(c1)OCO2)NCCSCc1cccc(Cl)c1 | 3 | 40 | 0 | 27 | 14 | . | .
CCOc1cccc(CNc2ccc(O)cc2)c1OCc1ccc(Cl)cc1Cl | -1 | 62* | 0 | 33 | 42* | 35* | 54*
O=C1/C(=C/c2ccccc2)CCCc2ccccc21 | 2 | 17 | 3 | 29 | 20 | . | .
COc1ccc(/C=C\C(=O)c2c(O)ccc3c(C)cc(=O)oc23)cc1 | 6 | 53* | 1 | 37 | 52* | 36* | 51*
Oc1ccc(Cl)cc1/C=N/c1nccs1 | -1 | 55* | -1 | 30 | 45* | 44* | 30
O=S(=O)(c1ccc2oc(=S)[nH]c2c1)N1CCCCC1 | -3 | -10 | 0 | 6 | -8 | . | .
C=CC[n+]1c(-c2ccc(Cl)cc2Cl)csc1Nc1c(C)n(C)n(-c2ccccc2)c1=O | 1 | 52* | -1 | 30 | 49* | 38* | 49*

Assay outcomes deposited in PubChem BioAssay by Sanford-Burnham Center for Chemical Genomics.
